What was measured:
Assay type in all cases: functional, cell-based
[1] = test system: SK-OV-3; experiment: Antiproliferative activity against human SKOV3 cells after 24 hrs by MTT assay; settings: SK-OV-3, 24 h
How it was run: (§1)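 MTT assay. 1 × 10⁴ cells per well were plated and incubated 24 h before dye was added (20 µL of 5 mg/mL MTT in PBS per well), then incubated until a purple precipitate formed. Precipitate dissolved in 150 µL DMSO after medium removal, then absorbance read.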

[2] = test system: K562; experiment: Antiproliferative activity against human K562 cells after 24 hrs by MTT assay; settings: K562, 24 h; how it was run: as §1
[3] = test system: HT-29; experiment: Antiproliferative activity against human HT-29 cells after 24 hrs by MTT assay; settings: HT-29, 24 h; how it was run: as §1
[4] = test system: SW-620; experiment: Antiproliferative activity against human SW620 cells after 24 hrs by MTT assay; settings: SW-620, 24 h; how it was run: as §1
[5] = test system: HepG2; experiment: Antiproliferative activity against human HepG2 cells after 24 hrs by MTT assay; settings: HepG2, 24 h; how it was run: as §1
[6] = test system: HCT-116; experiment: Antiproliferative activity against human HCT116 cells after 24 hrs by MTT assay; settings: HCT-116, 24 h; how it was run: as §1

| IC50 [1] [µM] | IC50 [2] [µM] | IC50 [3] [µM] | IC50 [4] [µM] | IC50 [5] [µM] | IC50 [6] [µM] | Structure (SMILES) |
| --- | --- | --- | --- | --- | --- | --- |
| 9.72 | 5.87 | 4.26 | 4.09 | 2.83 | 8.05 | COc1ccc(C(=O)/C=C/c2cccc([N+](=O)[O-])c2)c2c1C=CC(C)(C)O2 |
| > 10 | > 10 | > 10 | > 10 | > 10 | > 10 | COc1ccc(C(=O)/C=C/c2ccccc2Cl)c2c1C=CC(C)(C)O2 |
| > 10 | > 10 | > 10 | > 10 | > 10 | > 10 | COc1ccc(C(=O)/C=C/c2ccc(O)cc2)c2c1C=CC(C)(C)O2 |
| > 10 | > 10 | > 10 | > 10 | > 10 | > 10 | COc1ccccc1/C=C/C(=O)c1ccc(OC)c2c1OC(C)(C)C=C2 |
| 9.7 | > 10 | > 10 | 9.15 | > 10 | 7.65 | COc1ccc(C(=O)/C=C/c2cc(OC)c(OC)c(OC)c2)c2c1C=CC(C)(C)O2 |
| > 10 | > 10 | > 10 | > 10 | > 10 | > 10 | COc1ccc(C(=O)/C=C/c2ccc(OC)c(OC)c2OC)c2c1C=CC(C)(C)O2 |
| 6.27 | 5.51 | 4.97 | 4.23 | 6.64 | 5.24 | COc1ccc(C(=O)/C=C/c2cc(Cl)ccc2O)c2c1C=CC(C)(C)O2 |
| > 10 | > 10 | > 10 | > 10 | > 10 | > 10 | COc1ccc(C(=O)/C=C/c2ccc(-c3ccccc3)cc2)c2c1C=CC(C)(C)O2 |
| > 10 | > 10 | > 10 | > 10 | > 10 | > 10 | COc1ccc(C(=O)/C=C/c2cccs2)c2c1C=CC(C)(C)O2 |
| 7.65 | 3.67 | 4.48 | 2.14 | 0.21 | 5.82 | COc1ccc(C(=O)/C=C/c2ccc3ccccc3c2)c2c1C=CC(C)(C)O2 |
| > 10 | > 10 | > 10 | > 10 | > 10 | > 10 | COc1ccc(C(=O)/C=C/c2ccco2)c2c1C=CC(C)(C)O2 |
| 3.42 | 7.77 | 3.73 | 3.52 | 2.61 | 8.88 | COc1ccc(C(=O)/C=C/c2ccc([N+](=O)[O-])cc2)c2c1C=CC(C)(C)O2 |
| > 10 | > 10 | > 10 | > 10 | > 10 | > 10 | COc1ccc(C(=O)/C=C/c2cccc(Cl)c2)c2c1C=CC(C)(C)O2 |
| > 10 | > 10 | > 10 | > 10 | > 10 | > 10 | COc1ccc(C(=O)/C=C/c2ccc(F)cc2)c2c1C=CC(C)(C)O2 |
| 7.2 | > 10 | > 6.6 | > 10 | > 10 | > 10 | COc1ccc(C(=O)/C=C/c2ccc(-n3ccnc3)cc2)c2c1C=CC(C)(C)O2 |
| 7.37 | 6.18 | 8.36 | 7.15 | 4.74 | 8.59 | COc1ccc(C(=O)/C=C/c2ccc(N3CCCC3)cc2)c2c1C=CC(C)(C)O2 |
| > 10 | > 10 | > 10 | > 10 | > 10 | > 10 | COc1ccc(C(=O)/C=C/c2cccc(O)c2)c2c1C=CC(C)(C)O2 |
| 2.35 | 3.02 | 3.79 | 2.25 | 4.28 | 4.53 | COc1ccc(C(=O)/C=C/c2ccc3ccccc3n2)c2c1C=CC(C)(C)O2 |
| > 10 | > 10 | > 10 | > 10 | > 10 | > 10 | COc1ccc(C(=O)/C=C/c2ccc(Cl)cc2)c2c1C=CC(C)(C)O2 |

| IC50 [1] [µM] | IC50 [2] [µM] | IC50 [3] [µM] | IC50 [4] [µM] | IC50 [5] [µM] | IC50 [6] [µM] | Structure (SMILES) |
| --- | --- | --- | --- | --- | --- | --- |
| > 10 | > 10 | > 10 | > 10 | > 10 | > 10 | CCOc1cc(/C=C/C(=O)c2ccc(OC)c3c2OC(C)(C)C=C3)ccc1O |
| > 10 | > 10 | > 10 | > 10 | > 10 | > 10 | COc1cc(/C=C/C(=O)c2ccc(OC)c3c2OC(C)(C)C=C3)cc(OC)c1O |
| 9.33 | 7.85 | 9.05 | 7.87 | > 10 | 9.71 | COc1ccc(C(=O)/C=C/c2cccc(C(F)(F)F)c2)c2c1C=CC(C)(C)O2 |
| 9.94 | 9.03 | 7.58 | 7.7 | > 10 | 9.44 | COc1ccc(C(=O)/C=C/c2ccc(Cl)c(Cl)c2)c2c1C=CC(C)(C)O2 |
| > 10 | > 10 | > 10 | > 10 | > 10 | > 10 | COc1ccc(C(=O)/C=C/c2ccc(O)c(Br)c2)c2c1C=CC(C)(C)O2 |
| > 10 | > 10 | > 10 | > 10 | > 10 | > 10 | COc1ccc(C(=O)/C=C/c2cccc(F)c2)c2c1C=CC(C)(C)O2 |
| 2.75 | 3.5 | 1.87 | 0.57 | 0.73 | 1.92 | COc1ccc(C(=O)/C=C/c2ccc(N(C)C)cc2)c2c1C=CC(C)(C)O2 |
| > 10 | > 10 | > 10 | > 10 | > 10 | > 10 | COc1ccc(C(=O)/C=C/c2ccc(N(c3ccccc3)c3ccccc3)cc2)c2c1C=CC(C)(C)O2 |
| > 10 | > 10 | > 10 | > 10 | > 10 | > 10 | COc1ccc(C(=O)/C=C/c2ccc(C(F)(F)F)cc2)c2c1C=CC(C)(C)O2 |
| 9.36 | > 10 | > 10 | > 10 | > 10 | > 10 | COc1cccc(/C=C/C(=O)c2ccc(OC)c3c2OC(C)(C)C=C3)c1 |
| > 10 | > 10 | > 10 | > 10 | > 10 | > 10 | COc1ccc(/C=C/C(=O)c2ccc(OC)c3c2OC(C)(C)C=C3)cn1 |
| > 10 | > 10 | > 10 | > 10 | > 10 | > 10 | COc1ccc(C(=O)/C=C/c2ccsc2)c2c1C=CC(C)(C)O2 |
| > 10 | > 10 | > 10 | > 10 | > 10 | > 10 | COc1ccc(C(=O)/C=C/c2ccccc2)c2c1C=CC(C)(C)O2 |
| 8.39 | 5.4 | 2.12 | 5 | 5.76 | 6.63 | COc1ccc(C(=O)/C=C/c2ccccn2)c2c1C=CC(C)(C)O2 |
| > 10 | > 10 | > 10 | > 10 | > 10 | > 10 | COc1ccc(C(=O)/C=C/c2cccc3ccccc23)c2c1C=CC(C)(C)O2 |
| 4.88 | > 10 | > 10 | 6.57 | 7.56 | > 10 | COc1ccc(/C=C/C(=O)c2ccc(OC)c3c2OC(C)(C)C=C3)c(F)c1 |
| > 10 | > 10 | > 10 | > 10 | > 10 | > 10 | COc1ccc(C(=O)/C=C/c2ccc(Br)cc2)c2c1C=CC(C)(C)O2 |
| > 10 | > 10 | > 10 | > 10 | > 10 | > 10 | COc1cc(OC)c(OC)cc1/C=C/C(=O)c1ccc(OC)c2c1OC(C)(C)C=C2 |

From ChEMBL document CHEMBL2040816, “Design, synthesis, and structure-activity relationship studies of novel millepachine derivatives as potent antiproliferative agents” (Eur J Med Chem, 2012)
